Data set [1] is described as follows: Ratio of drug level in brain to serum in gerbil at 0.1 mg/kg, ip after 36 mins. As to conditions: gerbillinae. In kind it is ADME, organism-based. More on the design: dose 0.1 mg/kg, route intraperitoneal. The procedure, abridged: (§1)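 Gerbils given single IP dose in 100% PEG-400 (0.1–30 mg/kg); brain and serum sampled 36 min post-dose, matching the interval from dosing to end of forced swim test. Drug concentrations (nM) measured in each matrix and brain-to-serum ratio calculated; mean of n = 3 with SD.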

For data set [2], the target named is 5-hydroxytryptamine receptor 1B (Homo sapiens, UniProt P28222). In words: Inhibition of 5HT1B receptor (unknown origin).
Sequence of 5-hydroxytryptamine receptor 1B (P28222 whole entry): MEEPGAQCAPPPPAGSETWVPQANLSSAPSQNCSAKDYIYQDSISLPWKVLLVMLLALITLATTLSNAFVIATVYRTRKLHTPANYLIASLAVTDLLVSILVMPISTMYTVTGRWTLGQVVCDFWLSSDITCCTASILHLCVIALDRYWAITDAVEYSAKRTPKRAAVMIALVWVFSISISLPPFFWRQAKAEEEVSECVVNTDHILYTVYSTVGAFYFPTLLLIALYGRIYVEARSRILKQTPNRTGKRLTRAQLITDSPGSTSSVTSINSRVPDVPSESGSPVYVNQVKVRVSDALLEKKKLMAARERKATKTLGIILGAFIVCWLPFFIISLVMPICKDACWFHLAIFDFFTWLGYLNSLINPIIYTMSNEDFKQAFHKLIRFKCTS
Data set [3] has as its target Sodium-dependent dopamine transporter (Homo sapiens, UniProt Q01959). Kind of data set: Inhibition of DAT (unknown origin).
Data set [4] has as its target 5-hydroxytryptamine receptor 2A (Homo sapiens, UniProt P28223). In words: Inhibition of 5HT2A receptor (unknown origin).
Data set [5] addresses 5-hydroxytryptamine receptor 2B (Homo sapiens, UniProt P41595). Kind of data set: Inhibition of 5HT2B receptor (unknown origin).
Data set [6] deals with T1, Neuromedin-K receptor (Homo sapiens, UniProt P29371).
T1 sequence (P29371 whole entry): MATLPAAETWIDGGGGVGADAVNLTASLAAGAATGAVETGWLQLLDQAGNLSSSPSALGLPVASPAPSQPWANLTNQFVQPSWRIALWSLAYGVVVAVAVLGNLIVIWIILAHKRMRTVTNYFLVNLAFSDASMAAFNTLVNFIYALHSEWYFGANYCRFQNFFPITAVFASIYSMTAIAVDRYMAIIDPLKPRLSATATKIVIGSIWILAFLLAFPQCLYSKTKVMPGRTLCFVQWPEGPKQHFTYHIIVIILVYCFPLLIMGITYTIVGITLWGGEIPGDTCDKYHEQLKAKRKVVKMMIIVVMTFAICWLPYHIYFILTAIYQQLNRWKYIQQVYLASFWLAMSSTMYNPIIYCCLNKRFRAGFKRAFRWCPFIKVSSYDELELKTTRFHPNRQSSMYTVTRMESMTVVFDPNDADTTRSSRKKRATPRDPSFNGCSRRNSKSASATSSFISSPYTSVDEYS
In words: Inhibition of NK3 receptor (unknown origin).

The nature of data set [7]: Drug uptake in gerbil brain at 0.3 mg/kg, ip after 36 mins. More on the design: dose 0.3 mg/kg, route intraperitoneal. The data set is classed as ADME, organism-based. As to conditions: gerbillinae, read-out: Drug uptake. The procedure, abridged:
(§2)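 Gerbils given IP doses as a solution in 100% PEG-400. Brain and serum sampled 36 min post-injection, covering the time from dosing to the end of the behavioral test. Values are means (n = 3) with SD.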

The nature of data set [8]: Ratio of drug level in brain to serum in gerbil at 3 mg/kg, ip after 36 mins. In kind it is ADME, organism-based. On the set-up: dose 3 mg/kg, route intraperitoneal. As to conditions: gerbillinae. An outline of the steps: as §1
For data set [9], the target named is Sodium-dependent noradrenaline transporter (Homo sapiens, UniProt P23975). Kind of data set: Inhibition of NET (unknown origin).
Sequence of Sodium-dependent noradrenaline transporter (P23975 whole entry): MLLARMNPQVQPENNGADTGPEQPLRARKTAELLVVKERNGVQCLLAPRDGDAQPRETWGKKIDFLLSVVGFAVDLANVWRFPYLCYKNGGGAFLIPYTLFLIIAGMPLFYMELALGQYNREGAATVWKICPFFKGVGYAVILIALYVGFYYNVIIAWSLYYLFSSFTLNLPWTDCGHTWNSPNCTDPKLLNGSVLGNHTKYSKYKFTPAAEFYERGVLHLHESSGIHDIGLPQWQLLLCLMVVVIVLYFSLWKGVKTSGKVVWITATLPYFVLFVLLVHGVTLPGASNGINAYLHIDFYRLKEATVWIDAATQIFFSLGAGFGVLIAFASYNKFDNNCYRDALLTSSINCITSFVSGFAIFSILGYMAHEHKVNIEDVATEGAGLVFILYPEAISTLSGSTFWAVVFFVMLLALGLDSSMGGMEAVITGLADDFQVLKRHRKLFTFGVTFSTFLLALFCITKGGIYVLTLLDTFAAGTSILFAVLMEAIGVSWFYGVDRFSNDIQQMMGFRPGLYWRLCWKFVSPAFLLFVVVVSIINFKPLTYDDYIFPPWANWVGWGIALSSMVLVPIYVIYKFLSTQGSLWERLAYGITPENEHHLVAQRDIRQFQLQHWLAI
Data set [10] is described as follows: Binding affinity to gerbil NK1 receptor. On the set-up: species or system Gerbillinae.
Data set [11] is described as follows: Drug uptake in gerbil brain at 0.1 mg/kg, ip after 36 mins. The data set is classed as ADME, organism-based. As to conditions: gerbillinae, read-out: Drug uptake. More on the design: dose 0.1 mg/kg, route intraperitoneal. An outline of the steps: as §2
For data set [12], the species on record is Homo sapiens. In words: Inhibition of Ca2+ channel (unknown origin) at 10 uM. The procedure, abridged: (§3)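 Screened at 10 µM in a commercial panel of over 70 receptors. Significance threshold set at ≥50% inhibition.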
Data set [13] concerns Gerbillinae. In words: Toxicity in gerbil assessed as behavioral change measuring spontaneous locomotor activity at 0.1 to 1 mg/kg, ip after 30 mins relative to vehicle-treated control. The following applies: in vivo, 0.5 h. In kind it is organism-based. On the set-up: dose 0.1-1 mg/kg, route intraperitoneal.
The nature of data set [14]: Drug uptake in gerbil brain at 30 mg/kg, ip after 36 mins. The data set is classed as ADME, organism-based. On the set-up: dose 30 mg/kg, route intraperitoneal. As to conditions: gerbillinae, read-out: Drug uptake. The procedure, abridged: as §2
The species entered for data set [15] is Homo sapiens. Kind of data set: Inhibition of Na+ channel (unknown origin) at 10 uM. An outline of the steps:
as §3

Data set [16] can be described thus: Drug uptake in gerbil brain at 1 mg/kg, ip after 36 mins. The following applies: gerbillinae, read-out: Drug uptake. In kind it is ADME, organism-based. On the set-up: dose 1 mg/kg, route intraperitoneal. An outline of the steps: as §2
The subject of data set [17] is Gerbillinae. In words: Antidepressant activity in gerbil assessed as decrease in immobility time at 10 to 30 mg/kg, ip administered for 30 mins prior to testing measured for 6 mins by forced swimming test. In kind it is functional, organism-based.

Active and inactive are the calls of the source.

Sequence of 5-hydroxytryptamine receptor 2A (P28223 whole entry): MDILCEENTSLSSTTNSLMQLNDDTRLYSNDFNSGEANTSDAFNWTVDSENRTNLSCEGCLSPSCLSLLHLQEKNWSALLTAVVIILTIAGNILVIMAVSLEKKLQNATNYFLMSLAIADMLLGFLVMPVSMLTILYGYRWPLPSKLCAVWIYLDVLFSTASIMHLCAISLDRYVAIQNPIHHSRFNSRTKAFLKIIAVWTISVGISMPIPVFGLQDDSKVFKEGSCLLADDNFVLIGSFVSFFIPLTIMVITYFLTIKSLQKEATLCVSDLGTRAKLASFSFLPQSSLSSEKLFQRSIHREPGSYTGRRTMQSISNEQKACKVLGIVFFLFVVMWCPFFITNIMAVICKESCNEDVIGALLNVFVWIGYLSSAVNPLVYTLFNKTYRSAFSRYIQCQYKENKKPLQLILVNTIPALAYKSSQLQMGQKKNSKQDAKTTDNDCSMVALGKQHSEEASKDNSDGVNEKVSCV
Sequence of 5-hydroxytryptamine receptor 2B (P41595 whole entry): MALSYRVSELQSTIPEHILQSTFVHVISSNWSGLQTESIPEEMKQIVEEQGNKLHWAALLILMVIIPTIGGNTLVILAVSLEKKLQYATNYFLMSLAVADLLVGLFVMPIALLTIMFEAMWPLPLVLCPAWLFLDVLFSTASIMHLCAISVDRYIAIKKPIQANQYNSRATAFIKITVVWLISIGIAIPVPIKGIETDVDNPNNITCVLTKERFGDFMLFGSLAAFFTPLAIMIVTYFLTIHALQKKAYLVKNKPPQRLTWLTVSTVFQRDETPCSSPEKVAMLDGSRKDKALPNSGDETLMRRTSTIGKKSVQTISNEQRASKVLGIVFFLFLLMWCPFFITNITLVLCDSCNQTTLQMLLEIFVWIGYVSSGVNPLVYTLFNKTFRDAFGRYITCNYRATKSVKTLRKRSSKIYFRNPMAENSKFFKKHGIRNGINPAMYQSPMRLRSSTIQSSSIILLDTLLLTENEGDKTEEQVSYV
Sequence of Sodium-dependent dopamine transporter (Q01959 whole entry): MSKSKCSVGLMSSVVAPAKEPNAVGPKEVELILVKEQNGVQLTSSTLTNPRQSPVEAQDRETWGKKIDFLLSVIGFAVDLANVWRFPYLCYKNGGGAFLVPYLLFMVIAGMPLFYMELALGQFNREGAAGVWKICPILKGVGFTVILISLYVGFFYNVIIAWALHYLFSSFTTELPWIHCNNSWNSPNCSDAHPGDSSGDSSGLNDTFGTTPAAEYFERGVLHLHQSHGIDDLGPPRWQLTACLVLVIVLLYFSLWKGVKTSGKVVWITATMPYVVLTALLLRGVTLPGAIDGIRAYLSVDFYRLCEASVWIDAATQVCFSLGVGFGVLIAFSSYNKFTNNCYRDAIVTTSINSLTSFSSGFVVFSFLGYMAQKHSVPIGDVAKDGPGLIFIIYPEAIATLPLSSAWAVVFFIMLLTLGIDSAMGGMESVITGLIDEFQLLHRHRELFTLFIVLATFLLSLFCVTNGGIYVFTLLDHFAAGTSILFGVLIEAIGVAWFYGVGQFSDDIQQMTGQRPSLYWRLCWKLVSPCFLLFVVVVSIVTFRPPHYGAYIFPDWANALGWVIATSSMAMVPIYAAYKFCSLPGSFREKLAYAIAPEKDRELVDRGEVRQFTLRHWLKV

Turning to `FC(F)(F)c1cc(COCC2(c3ccccc3)CCNCC2)cc(C(F)(F)F)c1`, the values for the concentration ratio (Kp) at 0.6 h in data set [1] and in data set [8] were 2.3 and 4.2, respectively. Besides, the 50% inhibitory concentration (IC50) in data set [2], in data set [3], in data set [4], in data set [5], in data set [6] and in data set [9] was more than 1 µM in each case. Also, the IC50 (as a rule, the midpoint of a concentration-inhibition curve) in [10] amounted to 0.002 µM. The concentration at 0.6 h worked out at 44 nM in data set [7], 8.8 nM in data set [11], 7300 nM in data set [14] and 150 nM in data set [16]. The inhibition entry in [12] and in [15] was “Active” throughout. Moreover, the Activity entry in data set [13] is reported as “Non-toxic”. Further, the outcome in [17] was inactive.

The values above are taken from ChEMBL document CHEMBL2346641, “Discovery of disubstituted piperidines and homopiperidines as potent dual NK1 receptor antagonists-serotonin reuptake transporter inhibitors for the treatment of depression” (Bioorg Med Chem, 2013).
